Published values gathered from unrelated publications.
Lines come from different studies, so protocols differ.
Cell line: HeLa
Observed: cell growth or viability

O=[N+]([O-])c1ccc(-c2nc3cccc(O)c3[nH]2)o1  CC50 (resazurin; 72 h): 20 µM
COCCN1CCN(c2nc(SCCc3ccccc3)c(C#N)c3c2COC(C)(C)C3)CC1  CC50: < 50 µM
CCOP(=O)(OCC)[C@@H]1C[C@H](n2cc(Cn3cc(C)c(=O)[nH]c3=O)nn2)ON1C (racemic)  CC50 (72 h): > 250 µM
COC(=O)c1ccnc(C(=O)OC)c1  CC50: > 1000 µM
Cc1nc2ccc(Cl)cn2c1C(=O)N1CCN(Cc2cn(-c3ccc(Br)cc3)nn2)CC1  CC50 (resazurin): > 100 µM
CN1CC[C@H](c2c(O)cc(O)c3c(=O)cc(-c4ccccc4Cl)oc23)[C@H](O)C1  CC50 (MTT; 72 h): 0.12 µM
O=C(O)c1ccc(O)c2ncccc12  CC50: > 1000 µM
CCOP(=O)(OCC)[C@@H]1C[C@@H](n2cc(C(=O)OC)nn2)ON1C (relative stereo)  CC50 (72 h): > 250 µM
Cc1nc2ccc(Cl)cn2c1C(=O)N1CCN(Cc2cn(-c3ccc(F)c(Cl)c3)nn2)CC1  CC50 (resazurin): > 100 µM
COC(=O)[C@@H]1Cc2c([nH]c3ccccc23)[C@@H](c2ccc3c(c2)OCO3)N1  CC50 (MTT; 48 h): 10 µg/mL
Cc1ccn2c(C(=O)N3CCN(Cc4cn(-c5ccc(Br)cc5)nn4)CC3)c(C)nc2c1  CC50 (resazurin): > 100 µM
CSSc1ccccc1C(=O)O  CC50 (MTT; 48 h): 409 µM
CCOP(=O)(OCC)[C@@H]1C[C@@H](n2cc(-c3nccn3C)nn2)ON1C  CC50 (72 h): > 250 µM
Cc1nc2ccc(Cl)cn2c1C(=O)N1CCN(Cc2cn(-c3ccccc3F)nn2)CC1  CC50 (resazurin): > 100 µM
CCOP(=O)(OCC)[C@@H]1C[C@@H](n2cc(Cn3cnc4c(N)ncnc43)nn2)ON1C (racemic)  CC50 (72 h): > 250 µM
Cc1nc2ccc(Cl)cn2c1C(=O)N1CCN(Cc2cn(-c3ccccc3Cl)nn2)CC1  CC50 (resazurin): > 100 µM
